How the values were obtained:
KB [1] = experiment: Induction of apoptosis in human KB cells assessed as early apoptotic cells level at 10 uM after 48 hrs by Annexin V and propidium iodide staining based flow cytometry (reference value: 7.69%); format: functional
Method in brief: (§1)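 KB cells were plated in 6-well plates at 2.5 × 10^5 cells/mL and treated for 48 h. Adherent and floating cells were pooled, washed twice in PBS and stained with Annexin V and PI in binding buffer for 20 min at room temperature. Samples were read immediately on a FACSCalibur; untreated cells served as control. Values are means ± SE of at least three independent experiments.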

[2] = Chemical stability in 10 mM pH 7.4 PBS buffer assessed as parent compound remaining at 1 uM at 37 degC after 24 hrs by HPLC method; format: physicochemical; settings: read-out: Stability
Method in brief: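 DMSO stock was diluted into pre-warmed 10 mM PBS, pH 7.4, with 1% v/v DMSO final, and incubated at 37 °C. Aliquots were taken at set times and injected directly onto reversed-phase HPLC (ODS column, water + 0.1% TFA eluent, external standard). The result is percent parent remaining after 24 h, mean ± SD, n = 3.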

KB [3] = experiment: Induction of apoptosis in human KB cells assessed as late apoptotic cells level at 40 uM after 48 hrs by Annexin V and propidium iodide staining based flow cytometry (reference value: 4.4%); format: functional; method in brief: as §1
KB [4] = experiment: Induction of apoptosis in human KB cells assessed as late apoptotic cells level at 10 uM after 48 hrs by Annexin V and propidium iodide staining based flow cytometry (reference value: 4.4%); format: functional; method in brief: as §1
[5] = Antiproliferative activity against human SGC7901 cells after 48 hrs by MTT assay; format: functional, cell-based; settings: SGC-7901, 48 h
Method in brief: (§2)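 Cells were seeded at 3 × 10^3 per well and exposed 24 h later, while growing exponentially, to compounds at final concentrations of 1.25 to 40 for 48 h. MTT (5 mg/mL in PBS) was then added for 6 h. The medium was aspirated, the formazan dissolved in DMSO and absorbance read at 570 nm. Survival is relative to untreated cells; IC50 comes from triplicate wells in at least three independent experiments.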

KB [6] = experiment: Induction of apoptosis in human KB cells assessed as necrotic cells level at 40 uM after 48 hrs by Annexin V and propidium iodide staining based flow cytometry (reference value: 3.64%); format: functional; method in brief: as §1
A549 = experiment: Antiproliferative activity against human A549 cells after 48 hrs by MTT assay; format: functional, cell-based; settings: A549, 48 h; method in brief: as §2
KB [7] = experiment: Induction of apoptosis in human KB cells assessed as necrotic cells level at 10 uM after 48 hrs by Annexin V and propidium iodide staining based flow cytometry (reference value: 3.64%); format: functional; method in brief: as §1
KB [8] = experiment: Induction of apoptosis in human KB cells assessed as late apoptotic cells level at 20 uM after 48 hrs by Annexin V and propidium iodide staining based flow cytometry (reference value: 4.4%); format: functional; method in brief: as §1
KB [9] = experiment: Induction of apoptosis in human KB cells assessed as necrotic cells level at 20 uM after 48 hrs by Annexin V and propidium iodide staining based flow cytometry (reference value: 3.64%); format: functional; method in brief: as §1
[10] = Antiproliferative activity against human HL60 cells after 48 hrs by MTT assay; format: functional, cell-based; settings: HL-60, 48 h; method in brief: as §2
[11] = Antiproliferative activity against human HL7702 cells after 48 hrs by MTT assay; format: cell-based; settings: L02, 48 h; method in brief: as §2
B16 = experiment: Antiproliferative activity against mouse B16 cells after 48 hrs by MTT assay; format: functional, cell-based; settings: B16, 48 h; method in brief: as §2
KB [12] = experiment: Induction of apoptosis in human KB cells assessed as viable cells level at 20 uM after 48 hrs by Annexin V and propidium iodide staining based flow cytometry (reference value: 84.3%); format: functional; method in brief: as §1
KB [13] = experiment: Induction of apoptosis in human KB cells assessed as viable cells level at 10 uM after 48 hrs by Annexin V and propidium iodide staining based flow cytometry (reference value: 84.3%); format: functional; method in brief: as §1
[14] = Stability in 80% rat plasma assessed as parent compound remaining at 1 uM at 37 degC after 24 hrs by HPLC method; format: ADME, cell-free; settings: read-out: Stability
Method in brief: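 Thawed rat plasma was diluted to 80% v/v with 0.1 M PBS, pH 7.4. Compound was spiked from DMSO stock (1% v/v DMSO final) and held at 37 °C. Aliquots were quenched with two volumes of acetonitrile and centrifuged at 4 °C, 10,000 g, 10 min. Supernatants were run on HPLC with external standard; the result is percent parent remaining at 24 h, mean ± SD, n = 3.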

[15] = Antiproliferative activity against human SMMC7721 cells after 48 hrs by MTT assay; format: functional, cell-based; settings: SMMC-7721, 48 h; method in brief: as §2
KB [16] = experiment: Induction of apoptosis in human KB cells after 48 hrs by Annexin V and propidium iodide staining based flow cytometry; format: functional, cell-based; method in brief: as §1
KB [17] = experiment: Prodrug conversion in human KB cells lysates assessed as glaucocalyxin A formation at 500 uM in presence of 10 mM cysteine by LC-HRMS method; format: ADME, cell-based, Lysate
Method in brief: (§3)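 KB cells (5 × 10^6) were lysed by freeze/thaw. DMSO stock prepared just before use was added to lysate already containing cysteine, with DMSO matched in controls, and incubated at 37 °C. Aliquots taken at 30 min and 1 h were mixed with two volumes of acetonitrile and centrifuged (4 °C, 10,000 g, 10 min). They were analysed by LC-HRMS in positive mode using a water + 0.1% formic acid/methanol gradient.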

KB [18] = experiment: Induction of apoptosis in human KB cells assessed as viable cells level at 40 uM after 48 hrs by Annexin V and propidium iodide staining based flow cytometry (reference value: 84.3%); format: functional; method in brief: as §1
KB [19] = experiment: Induction of apoptosis in human KB cells assessed as early apoptotic cells level at 40 uM after 48 hrs by Annexin V and propidium iodide staining based flow cytometry (reference value: 7.69%); format: functional; method in brief: as §1
KB [20] = experiment: Antiproliferative activity against human KB cells after 48 hrs by MTT assay; format: functional, cell-based; method in brief: as §2
KB [21] = experiment: Induction of apoptosis in human KB cells assessed as early apoptotic cells level at 20 uM after 48 hrs by Annexin V and propidium iodide staining based flow cytometry (reference value: 7.69%); format: functional; method in brief: as §1
KB [22] = experiment: Prodrug conversion in human KB cells lysates assessed as formation of cysteine conjugates at 500 uM in presence of 10 mM cysteine by LC-HRMS method; format: ADME, cell-based, Lysate; method in brief: as §3
KB [23] = experiment: Retention time of the compound in human KB cells lysates treated with 500 uM in presence of 10 mM cysteine by LC-HRMS method
KB [24] = experiment: Induction of apoptosis in human KB cells assessed as early apoptotic cells level at 5 uM after 48 hrs by Annexin V and propidium iodide staining based flow cytometry (reference value: 7.08%); format: functional; method in brief: as §1
KB [25] = experiment: Induction of apoptosis in human KB cells assessed as necrotic cells level at 5 uM after 48 hrs by Annexin V and propidium iodide staining based flow cytometry (reference value: 3.23%); format: functional; method in brief: as §1
KB [26] = experiment: Induction of apoptosis in human KB cells assessed as early apoptotic cells level at 10 uM after 48 hrs by Annexin V and propidium iodide staining based flow cytometry (reference value: 7.08%); format: functional; method in brief: as §1
KB [27] = experiment: Induction of apoptosis in human KB cells assessed as early apoptotic cells level at 20 uM after 48 hrs by Annexin V and propidium iodide staining based flow cytometry (reference value: 7.08%); format: functional; method in brief: as §1
KB [28] = experiment: Induction of apoptosis in human KB cells assessed as viable cells level at 5 uM after 48 hrs by Annexin V and propidium iodide staining based flow cytometry (reference value: 87.4%); format: functional; method in brief: as §1
KB [29] = experiment: Induction of apoptosis in human KB cells assessed as viable cells level at 20 uM after 48 hrs by Annexin V and propidium iodide staining based flow cytometry (reference value: 87.4%); format: functional; method in brief: as §1
KB [30] = experiment: Induction of apoptosis in human KB cells assessed as viable cells level at 10 uM after 48 hrs by Annexin V and propidium iodide staining based flow cytometry (reference value: 87.4%); format: functional; method in brief: as §1
KB [31] = experiment: Induction of apoptosis in human KB cells assessed as late apoptotic cells level at 20 uM after 48 hrs by Annexin V and propidium iodide staining based flow cytometry (reference value: 2.26%); format: functional; method in brief: as §1
KB [32] = experiment: Induction of apoptosis in human KB cells assessed as necrotic cells level at 10 uM after 48 hrs by Annexin V and propidium iodide staining based flow cytometry (reference value: 3.23%); format: functional; method in brief: as §1
KB [33] = experiment: Induction of apoptosis in human KB cells assessed as necrotic cells level at 20 uM after 48 hrs by Annexin V and propidium iodide staining based flow cytometry (reference value: 3.23%); format: functional; method in brief: as §1
KB [34] = experiment: Induction of apoptosis in human KB cells assessed as late apoptotic cells level at 5 uM after 48 hrs by Annexin V and propidium iodide staining based flow cytometry (reference value: 2.26%); format: functional; method in brief: as §1
KB [35] = experiment: Induction of apoptosis in human KB cells assessed as late apoptotic cells level at 10 uM after 48 hrs by Annexin V and propidium iodide staining based flow cytometry (reference value: 2.26%); format: functional; method in brief: as §1

## Cc1ccc(NCC2C(=O)[C@@]34[C@H](O)C[C@@H]5C(C)(C)C(=O)CC[C@@]5(C)[C@@H]3CC[C@@H]2[C@H]4O)cc1 (stereo partly drawn)
KB [1]
  Activity: 14.5%
[2]
  remaining at 24 h, 1 µM: 104%
KB [3]
  Activity: 15.6%
KB [4]
  Activity: 4.46%
[5]
  IC50: 16.1 µM
KB [6]
  Activity: 11.9%
A549
  IC50: 10.6 µM
KB [7]
  Activity: 3.19%
KB [8]
  Activity: 5.42%
KB [9]
  Activity: 4.13%
[10]
  IC50: 8.92 µM
[11]
  IC50: 21.1 µM
B16
  IC50: 8.54 µM
KB [12]
  Activity: 69.9%
KB [13]
  Activity: 77.9%
[14]
  remaining at 24 h, 1 µM: 86.4%
[15]
  IC50: 12.2 µM
KB [16]
  Activity: Dose-dependent effect
KB [17]
  Drug metabolism: metabolite_detected
KB [18]
  Activity: 49%
KB [19]
  Activity: 23.4%
KB [20]
  IC50: 7.22 µM
KB [21]
  Activity: 20.5%
KB [22]
  Retention_time: 2.52 min

## C=C1C(=O)[C@@]23[C@H](O)C[C@@H]4C(C)(C)C(=O)CC[C@@]4(C)[C@@H]2CC[C@@H]1[C@H]3O [GLAUCOCALYXIN A]
[2]
  remaining at 24 h, 1 µM: 109%
KB [23]
  Retention_time: 5.75 min
KB [24]
  Activity: 10.7%
[5]
  IC50: 11.7 µM
A549
  IC50: 7.5 µM
KB [25]
  Activity: 4.95%
KB [26]
  Activity: 14.3%
[10]
  IC50: 5.52 µM
[11]
  IC50: 8.62 µM
B16
  IC50: 4.84 µM
KB [27]
  Activity: 33.4%
[14]
  remaining at 24 h, 1 µM: 24.2%
KB [28]
  Activity: 80.6%
[15]
  IC50: 8.11 µM
KB [16]
  Activity: Dose-dependent effect
KB [29]
  Activity: 43.9%
KB [20]
  IC50: 6.47 µM
KB [30]
  Activity: 76.1%
KB [31]
  Activity: 19%
KB [32]
  Activity: 2.69%
KB [22]
  Retention_time: 2.42 min
KB [33]
  Activity: 3.59%
KB [34]
  Activity: 3.69%
KB [35]
  Activity: 6.89%
